Here are results for 13 molecules from PMC3817526 (Nmr in Biomedicine, 2013).

Structures can show the parent of a compound that is named as a salt. Where two headings read alike, the source gives them in different places.

The nature of series [1]: Plasma chemistry analysis after CKA. Format: in vivo, rat.
Another series has as its system liver. Description: Liver pathology analysis. The format is in vivo. The conditions noted are these: CKA 20, 200 or 500 mg/kg oral, rat.
For the next series, the target named is rat Mrp2 (rMrp2) (Rattus norvegicus, UniProt Q63120). Description: Inhibition of CDF uptake into rMrp2 membrane vesicles. The format is biochemical. The settings on record: read-out: IC50, CDF uptake into vesicles expressing Mrp2; geometric mean, 95% CL 58.2–80.7, n = 4.
Series [2] relates to hepatic uptake and biliary excretion of gadoxetate. The format is in vivo, rat. The settings on record: for Vmax, gadoxetate efflux into bile / k1, rate of gadoxetate uptake into the hepatocyte: mean ± SEM. The method in brief: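 Rats (298 ± 26 g), six per group, got vehicle (water, 0.5% w/v HPMC/0.1% w/v polysorbate 80) or suspended compound by oral gavage (20–2000 mg/kg). Anaesthetised 30 min post-dose; DCE-MRI began 60 min post-dose, gadoxetate given by tail-vein pump at t = 5 min, acquisition run to 60 min (1 min/volume). Hepatocyte signal derived from liver and spleen signals using extracellular fraction; k1, Vmax, KM fitted by least-squares per dose group.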

The target in the next series is T1, rat Bsep (rBsep) (Rattus norvegicus, UniProt O70127).
T1 sequence (O70127 1-1321): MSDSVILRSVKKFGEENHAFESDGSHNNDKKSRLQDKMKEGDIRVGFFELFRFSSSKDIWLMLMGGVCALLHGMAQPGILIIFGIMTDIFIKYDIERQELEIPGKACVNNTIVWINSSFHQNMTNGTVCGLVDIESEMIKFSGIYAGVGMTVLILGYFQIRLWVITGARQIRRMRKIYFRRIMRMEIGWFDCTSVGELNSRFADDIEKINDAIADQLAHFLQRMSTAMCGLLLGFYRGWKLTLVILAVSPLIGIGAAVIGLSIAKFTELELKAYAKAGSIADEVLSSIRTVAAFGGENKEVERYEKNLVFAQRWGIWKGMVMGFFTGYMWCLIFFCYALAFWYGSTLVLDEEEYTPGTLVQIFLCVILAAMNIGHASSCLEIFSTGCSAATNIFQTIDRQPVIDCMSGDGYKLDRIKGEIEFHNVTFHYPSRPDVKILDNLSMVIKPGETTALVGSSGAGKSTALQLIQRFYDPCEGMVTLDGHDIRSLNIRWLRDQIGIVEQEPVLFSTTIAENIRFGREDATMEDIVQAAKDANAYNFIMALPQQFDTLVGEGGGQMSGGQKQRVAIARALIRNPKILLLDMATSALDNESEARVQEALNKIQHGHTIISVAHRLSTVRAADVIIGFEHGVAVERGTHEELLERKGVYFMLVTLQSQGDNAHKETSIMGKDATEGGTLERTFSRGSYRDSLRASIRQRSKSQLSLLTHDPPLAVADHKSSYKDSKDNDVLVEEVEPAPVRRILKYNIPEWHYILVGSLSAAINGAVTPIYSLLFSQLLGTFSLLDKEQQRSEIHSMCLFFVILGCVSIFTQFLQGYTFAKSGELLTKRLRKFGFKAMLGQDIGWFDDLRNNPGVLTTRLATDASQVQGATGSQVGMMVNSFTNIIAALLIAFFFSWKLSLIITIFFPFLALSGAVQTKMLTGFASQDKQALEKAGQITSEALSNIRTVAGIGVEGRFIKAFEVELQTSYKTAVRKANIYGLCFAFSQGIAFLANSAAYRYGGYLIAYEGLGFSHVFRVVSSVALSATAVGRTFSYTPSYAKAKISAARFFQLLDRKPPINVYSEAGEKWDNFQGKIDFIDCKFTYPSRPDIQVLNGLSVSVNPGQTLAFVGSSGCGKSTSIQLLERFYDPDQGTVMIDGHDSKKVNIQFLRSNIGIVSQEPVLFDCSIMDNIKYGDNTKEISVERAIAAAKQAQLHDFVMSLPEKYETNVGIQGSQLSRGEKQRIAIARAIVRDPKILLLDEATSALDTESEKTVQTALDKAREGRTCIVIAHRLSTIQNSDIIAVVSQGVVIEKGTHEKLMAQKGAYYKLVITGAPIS
Description: Inhibition of [3H]-taurocholate uptake into rBsep membrane vesicles. Format: biochemical. The conditions noted are these: read-out: IC50, [3H]-taurocholate uptake into vesicles expressing rBsep; geometric mean, 95% CL 109.8–153.2, n = 5.

The test system of series [3] is gadoxetate-induced MRI liver enhancement. The settings on record: rats, cited from earlier work; for maximum hepatic MRI signal enhancement by gadoxetate: administration of OATP inhibitors.
The conditions of series [4]: humans; cited from earlier work.
For series [5] the following is noted: rats; cited from earlier work.
The conditions of series [6]: 4.7 T, plasma value assumed for liver and spleen; cited from earlier work.
The subject of series [7] is relative liver MRI signal enhancement. The conditions noted are these: healthy volunteers; cited from earlier work.
Series [8] in a line: Gadopentetate DCE-MRI estimation of volume fraction of extracellular space. Format: in vivo, rat. The settings on record: gadopentetate 100 µmol/kg i.v., five rats, haematocrit 0.45, mean ± SEM. In outline: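 Healthy rats (282 ± 9 g). IntraGate FLASH DCE-MRI: ten 2 mm slices, TR 60.3 ms, TE 1.4 ms, flip 30°, 1 min/volume. Contrast given by tail-vein pump (5 ml/min) 5 min after acquisition start; acquisition continuous for 45 min. ve taken as the tissue/plasma AUC ratio, with plasma concentration equal to whole-blood concentration/(1 − Hct). Isoflurane overdose afterwards.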

Setting [9] is: CKA 20 mg/kg oral, rat, gadoxetate 25 µmol/kg i.v.
[10] abbreviates: CKA 200 mg/kg oral, rat, gadoxetate 25 µmol/kg i.v.
[11] abbreviates: CKA 500 mg/kg oral, rat, gadoxetate 25 µmol/kg i.v.
The mark [12] stands for this setting: CKA 2000 mg/kg oral, rat, gadoxetate 25 µmol/kg i.v.
Setting [13] is: gadoxetate 25 µmol/kg i.v. in rats given vehicle only (no CKA).

Sequence of rat Mrp2 (rMrp2) (Q63120 whole entry): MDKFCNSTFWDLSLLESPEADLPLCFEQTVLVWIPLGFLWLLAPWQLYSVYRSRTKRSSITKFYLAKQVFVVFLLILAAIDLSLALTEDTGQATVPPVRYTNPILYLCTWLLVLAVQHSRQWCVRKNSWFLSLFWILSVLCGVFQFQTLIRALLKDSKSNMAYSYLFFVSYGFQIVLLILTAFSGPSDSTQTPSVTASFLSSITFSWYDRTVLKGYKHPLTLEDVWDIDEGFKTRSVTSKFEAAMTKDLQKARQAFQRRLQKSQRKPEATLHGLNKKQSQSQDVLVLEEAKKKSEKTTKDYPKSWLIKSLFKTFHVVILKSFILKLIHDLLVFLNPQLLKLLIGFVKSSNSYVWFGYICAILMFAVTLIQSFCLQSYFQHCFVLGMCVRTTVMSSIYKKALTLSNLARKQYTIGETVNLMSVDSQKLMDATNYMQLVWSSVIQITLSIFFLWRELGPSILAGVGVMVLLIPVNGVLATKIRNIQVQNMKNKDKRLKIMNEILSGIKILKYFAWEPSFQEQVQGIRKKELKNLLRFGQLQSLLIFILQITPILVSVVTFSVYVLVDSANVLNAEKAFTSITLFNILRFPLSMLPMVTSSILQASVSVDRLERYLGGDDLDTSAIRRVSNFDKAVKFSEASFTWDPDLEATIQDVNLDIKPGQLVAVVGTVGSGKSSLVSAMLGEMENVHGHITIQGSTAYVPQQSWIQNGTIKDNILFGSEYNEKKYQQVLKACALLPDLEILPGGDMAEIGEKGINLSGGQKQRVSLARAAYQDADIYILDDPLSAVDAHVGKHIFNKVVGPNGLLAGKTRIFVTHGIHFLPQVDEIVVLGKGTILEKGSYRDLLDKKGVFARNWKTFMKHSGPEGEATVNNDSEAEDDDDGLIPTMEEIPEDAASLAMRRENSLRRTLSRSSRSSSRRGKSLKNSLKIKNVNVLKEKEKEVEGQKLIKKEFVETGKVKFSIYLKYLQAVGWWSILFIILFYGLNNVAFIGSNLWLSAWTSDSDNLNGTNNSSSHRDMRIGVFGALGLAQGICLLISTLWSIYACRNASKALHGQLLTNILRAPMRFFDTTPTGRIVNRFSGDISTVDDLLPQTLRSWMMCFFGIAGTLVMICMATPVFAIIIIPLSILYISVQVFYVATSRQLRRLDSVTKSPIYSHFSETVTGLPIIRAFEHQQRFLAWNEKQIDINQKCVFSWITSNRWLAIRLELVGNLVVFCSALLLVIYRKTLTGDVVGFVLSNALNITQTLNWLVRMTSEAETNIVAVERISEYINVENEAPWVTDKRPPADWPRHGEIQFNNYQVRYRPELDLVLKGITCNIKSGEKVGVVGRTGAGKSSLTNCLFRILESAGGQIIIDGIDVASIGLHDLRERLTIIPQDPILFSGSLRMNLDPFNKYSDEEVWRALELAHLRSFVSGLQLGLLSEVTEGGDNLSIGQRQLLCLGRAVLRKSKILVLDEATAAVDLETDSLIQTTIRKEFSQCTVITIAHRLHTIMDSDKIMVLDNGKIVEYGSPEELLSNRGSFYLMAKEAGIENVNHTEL

What is called IC50 is the concentration that gives 50% inhibition. Consider `O=C(O)c1cc2cc(O)ccc2n1Cc1ccc(Cl)c(C(F)(F)F)c1` [CKA, 1-(4-chloro-3-trifluoromethyl-benzyl)-5-hydroxy-1-H-indole-2-carboxylic acid], for which the plasma bile acids result in [1] (CKA 20-2000 mg/kg oral, rat) is reported as “marked dose-dependent increases”. For the same molecule, the plasma total bilirubin result in series [1] (CKA 20-2000 mg/kg oral, rat) is “marked dose-dependent increases”. The “plasma ALT levels” value in [1] (CKA 20-2000 mg/kg oral, rat, most evident at 500 and 2000 mg/kg) is “dose-related increase”. Further, in [1] (single animal with necrosis, CKA 2000 mg/kg), the “plasma ALT value” is 344 IU/l. The “liver histology (H&E liver sections)” value in the series on liver was “no histological features indicative of drug-induced hepatotoxicity”. The half-maximal inhibitory concentration (IC50) was 68.5 µM at rat Mrp2 (rMrp2) and 130 µM on rat Bsep (rBsep). In series [2] (CKA 20 mg/kg oral, compared with vehicle), the “effect on the kinetic parameters k1, Vmax and KM of gadoxetate” value was “no significant effect”. For the same molecule, the “Vmax, gadoxetate efflux into bile” value was found to be 2.9 ± 0.4 µmol/s in [2] (setting [9]), 0.6 ± 0.2 µmol/s in series [2] (setting [10]), 0.1 ± 0.1 µmol/s in series [2] (setting [11]) and 0.1 ± 0.1 µmol/s in series [2] (setting [12]). The “k1, rate of gadoxetate uptake into the hepatocyte” value in series [2] (setting [9]) came to 26.1 ± 3.3 µmol/s; in series [2] (setting [10]) it was 6.6 ± 1.9 µmol/s; in series [2] (setting [11]), 1.7 ± 0.4 µmol/s; in series [2] (setting [12]) it was 1.2 ± 0.2 µmol/s. In addition, the “gadoxetate enhancement of the bowel (images)” value in series [2] (CKA 500 mg/kg oral) is reported as “no enhancement”. Moreover, in series [2] (CKA 200 and 500 mg/kg oral, compared with vehicle), the “rate of gadoxetate uptake into the liver and clearance from the liver into the GI tract (images)” value was “marked and dose-dependent reduction”.

Take `CC(C)NCC(O)COc1cccc2ccccc12` (stereo not shown) [propranolol hydrochloride]: in series [3], the “maximum hepatic MRI signal enhancement by gadoxetate” value is “reduction”.

For the molecule `O=C1OC(c2ccc(O)c(S(=O)(=O)O)c2)(c2ccc(O)c(S(=O)(=O)O)c2)c2c(Br)c(Br)c(Br)c(Br)c21` [bromosulfophthalein], the “maximum hepatic MRI signal enhancement by gadoxetate” value in series [3] is given as “reduction”.

For the molecule `CCOc1ccc(C[C@@H](CN(CCN(CC(=O)[O-])CC(=O)[O-])CC(=O)[O-])N(CC(=O)[O-])CC(=O)[O-])cc1.[Gd+3].[H+].[H+]` [gadoxetate], the “excreted via each route (biliary, renal)” value in [4] was 50%. For the same molecule, in [5], the “gadoxetate clearance, biliary” value is 70% and the “gadoxetate clearance, renal” value is listed as 30%. In addition, in series [2] (setting [13]), the “Vmax, gadoxetate efflux into bile” value worked out at 2.9 ± 0.3 µmol/s and the “k1, rate of gadoxetate uptake into the hepatocyte” value is 29.4 ± 3.0 µmol/s. Moreover, the “relaxivity r1” value in series [6] is 5.9 s⁻¹ mM⁻¹.

In the case of `C=CC1=C(C)/C(=C/c2[nH]c(Cc3[nH]c(/C=C4\NC(=O)C(C)=C4C=C)c(C)c3CCC(=O)O)c(CCC(=O)O)c2C)NC1=O` [bilirubin], the “maximum hepatic MRI signal enhancement by gadoxetate” value in series [3] is given as “reduction”.

As to `C[C@]12C=CC(=O)C=C1CC[C@@H]1[C@@H]2[C@@H](O)C[C@@]2(C)[C@H]1CC[C@]2(O)C(=O)CO` [prednisolone], in series [3], the “maximum hepatic MRI signal enhancement by gadoxetate” value is on record as “reduction”.

Take `CC[C@H]1OC(=O)[C@H](C)[C@@H](O[C@H]2C[C@@](C)(OC)[C@@H](O)[C@H](C)O2)[C@H](C)[C@@H](O[C@@H]2O[C@H](C)C[C@H](N(C)C)[C@H]2O)[C@](C)(O)C[C@@H](C)C(=O)[C@H](C)[C@@H](O)[C@]1(C)O` [erythromycin]: the “relative liver MRI signal enhancement versus control subjects” value in series [7] is “did not show a statistically significant difference”.

`CO[C@H]1/C=C/O[C@@]2(C)Oc3c(C)c(O)c4c(O)c(c(/C=N/N5CCN(C)CC5)c(O)c4c3C2=O)NC(=O)/C(C)=C\C=C\[C@H](C)[C@H](O)[C@@H](C)[C@@H](O)[C@@H](C)[C@H](OC(C)=O)[C@@H]1C` [rifampicin]: the “maximum hepatic MRI signal enhancement by gadoxetate” value in series [3] was “reduction”.

In the case of `CO[C@H]1/C=C/O[C@@]2(C)Oc3c(C)c(O)c4c(O)c(cc(O)c4c3C2=O)NC(=O)/C(C)=C\C=C\[C@H](C)[C@H](O)[C@@H](C)[C@@H](O)[C@@H](C)[C@H](OC(C)=O)[C@@H]1C` [rifamycin], the “maximum hepatic MRI signal enhancement by gadoxetate” value in series [3] is given as “reduction”.

As to `O=C([O-])CN(CCN(CC(=O)[O-])CC(=O)O)CCN(CC(=O)[O-])CC(=O)O.[Gd+3]` [gadopentetate], in series [8], the “liver fractional extracellular space (AUC ratio tissue/plasma)” value is on record as 0.23 ± 0.02 and the “spleen fractional extracellular space (AUC ratio tissue/plasma)” value is 0.43 ± 0.02. Further, the “relaxivity r1” value in [6] is 3.8 s⁻¹ mM⁻¹.

As for `N.N.[Cl][Pt][Cl]` [cisplatin], in series [3], the “maximum hepatic MRI signal enhancement by gadoxetate” value is on record as “reduction”.

On to `C[C@]12CC[C@@H]3c4ccc(O)cc4CC[C@H]3[C@@H]1CC[C@@H]2O[C@@H]1O[C@H](C(=O)O)[C@@H](O)[C@H](O)[C@H]1O` [estradiol 17-β-D-glucuronide], for which, in [3] (single administration), the “gadoxetate-induced MRI liver enhancement” value was “transiently prolonged”.

For the molecule `COc1cccc2c1C(=O)c1c(O)c3c(c(O)c1C2=O)C[C@@](O)(C(=O)CO)C[C@@H]3O[C@H]1C[C@H](N)[C@H](O)[C@H](C)O1` [doxorubicin hydrochloride], the “maximum hepatic MRI signal enhancement by gadoxetate” value in [3] is recorded as “reduction”.
